Activity calls are given as the source filed them. The calls are words filed in the database; no cut-off is given here.
Columns and labels:
[1] = Metal chelating activity assessed as negative logarithm of total free ferric ion concentration in a solution at 60 uM measured after 48 hrs in presence of CP645 probe and Fe-NTA by fluorescence spectrophotometry analysis
[2] = system: Pseudomonas aeruginosa; test: Inhibition of biofilm formation in multidrug resistant Pseudomonas aeruginosa FB at 2.5 uM relative to control; format: functional
[3] = system: Pseudomonas aeruginosa PAO1; test: Induction of iron chelation in Pseudomonas aeruginosa PAO1 assessed as increase in intracellular pyochelin level at 1.25 to 20 uM in presence of 50 uM FeCl3 by fluorescence microplate reader assay; format: cell-based; conditions: dose microM 1.25-20
Summary of the method: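 PAO1 overnight LB culture was diluted in ABTGC medium to OD600 0.02 ([…]), with compound at 0–20 μM, in medium containing 10 or 50 μM FeCl3. Plates were kept at 37 °C in a plate reader recording OD600, pyoverdine fluorescence (ex 400/em 447 nm) and pyochelin fluorescence (ex 350/em 430 nm). Triplicate.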

[4] = system: Pseudomonas aeruginosa; test: Antibiofilm activity against Pseudomonas aeruginosa PAO1 assessed as inhibition of biofilm formation at 20 uM after 24 hrs by crystal violet staining based assay relative to control; format: functional
Summary of the method: (§1)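 PAO1 (OD600 0.05) was cultured in ABTGC medium at 37 °C for 24 h with compound (1.25–20 μM for the dose series). Wells were PBS-washed three times, methanol-fixed for 30 min, air-dried, and stained with 0.1% crystal violet for 30 min. Stain was solubilized in 33% acetic acid and read at 570 nm. Compound stocks were […]. Run in triplicate.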

[5] = system: Pseudomonas aeruginosa; test: Inhibition of twitching motility in Pseudomonas aeruginosa PAO1 assessed at 1.25 to 20 uM measured after 16 hrs; format: functional; conditions: dose microM 1.25-20, time 16.0 hrs
Summary of the method: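 Plates of LB with 1% agar, 0.5% casamino acids and 0.5% glucose contained compound at 0–20 μM. After drying 1 h, 1 μL PAO1 (OD600 1) was inoculated at the plate bottom and incubated 16 h at 37 °C. Three independent experiments.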

[6] = system: Pseudomonas aeruginosa PAO1; test: Induction of iron chelation in Pseudomonas aeruginosa PAO1 assessed as increase in iron deficiency by measuring change in total ferric ion concentration at 5 uM by inductively coupled plasma mass spectrometry (reference value: 1.91 +/- 0.8 uM)
Summary of the method: (§2)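 PAO1 (OD600 0.05) was diluted 1:100 into ABTGC medium and grown 24 h at 37 °C with shaking, with compound; DFP at 20 μM was the reference. Pellets were washed twice in HEPES and lysed with lysozyme in 50 mM HEPES plus sonication for 30 min. Lysates were digested with 1 M nitric acid, centrifuged, and analysed by ICP-MS. Mean ± SD, triplicate.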

[7] = system: Pseudomonas aeruginosa PAO1; test: Induction of iron chelation in Pseudomonas aeruginosa PAO1 assessed as increase in iron deficiency by measuring change in total ferric ion concentration at 20 uM by inductively coupled plasma mass spectrometry (reference value: 1.91 +/- 0.8 uM)
[8] = system: Pseudomonas aeruginosa; test: Binding affinity to […] overexpressed in Pseudomonas aeruginosa PAO1 assessed as inhibition of biofilm formation at 1.25 to 20 uM; conditions: dose microM 1.25-20
[9] = system: Pseudomonas aeruginosa; test: Inhibition of biofilm formation in multidrug resistant Pseudomonas aeruginosa 1121 at 5 uM relative to control; format: functional
[10] = system: Pseudomonas aeruginosa; test: Antibiofilm activity against Pseudomonas aeruginosa PAO1 assessed as reduction in biofilm mass after 24 hrs by microtiter plate assay; format: functional, organism-based; conditions: dose microM 1.25-20, time 24.0 hrs; summary of the method: as §1
[11] = system: Pseudomonas aeruginosa PAO1; test: Induction of iron chelation in Pseudomonas aeruginosa PAO1 assessed as increase in iron deficiency by measuring ferric ion concentration inductively coupled plasma mass spectrometry; conditions: dose microM 1.25-20; summary of the method: as §2
[12] = system: Pseudomonas aeruginosa; test: Inhibition of biofilm formation in multidrug resistant Pseudomonas aeruginosa FB at 1.25 uM relative to control; format: functional
[13] = system: Pseudomonas aeruginosa; test: Inhibition of biofilm formation in multidrug resistant Pseudomonas aeruginosa 1129 at 20 uM relative to control; format: functional
[14] = system: Pseudomonas aeruginosa; test: Antibacterial activity against Pseudomonas aeruginosa infected in African green monkey Vero cells assessed as increase in cell survival pretreated for 24 hrs followed by cell addition and measured 4 hrs post-infection by MTT assay; format: functional, organism-based; conditions: dose microM 1.25-20, time 28.0 hrs
Summary of the method: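 P. aeruginosa cultures were grown with 0, 1.25, 2.5, 5, 10 or 20 μM compound for 24 h at 37 °C with shaking. Washed cells (in DMEM) were infected at MOI 100 for 4 h. Bacteria were then killed with 500 μg/mL gentamycin for 2 h, and cells were given 500 μg/mL MTT for 16 h. Formazan was dissolved in DMSO and read at 570 nm.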

[15] = system: Pseudomonas aeruginosa PAO1; test: Inhibition of quorum sensing system las in Pseudomonas aeruginosa PAO1 assessed as reduction in elastase production at 1.25 to 20 uM after 24 hrs by BODIPY fluorophore based fluorescence assay; conditions: dose microM 1.25-20, time 24.0 hrs
Summary of the method: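 PAO1 in LB at OD600 0.01 was incubated with compound (0–20 μM) for 24 h at 37 °C with shaking. The centrifuged supernatant was mixed with BODIPY FL-labelled DQ elastin substrate. Fluorescence (ex 490/em 520 nm) was read every 10 min for 5 h.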

[16] = target: T1, Anthranilate--CoA ligase (Pseudomonas aeruginosa (strain ATCC 15692 / DSM 22644 / CIP 104116 /JCM 14847 / LMG 12228 / 1C / PRS 101 / PAO1)) (UniProt Q9I4X3); test: Inhibition of pqsA fluorescence in Pseudomonas aeruginosa PAO1 transfected with GFP by measuring fluorescence intensity every 15 mins for 12 hrs by microtiter plate reader assay; conditions: dose microM 1.25-20, time 12.0 hrs
T1 sequence (whole entry): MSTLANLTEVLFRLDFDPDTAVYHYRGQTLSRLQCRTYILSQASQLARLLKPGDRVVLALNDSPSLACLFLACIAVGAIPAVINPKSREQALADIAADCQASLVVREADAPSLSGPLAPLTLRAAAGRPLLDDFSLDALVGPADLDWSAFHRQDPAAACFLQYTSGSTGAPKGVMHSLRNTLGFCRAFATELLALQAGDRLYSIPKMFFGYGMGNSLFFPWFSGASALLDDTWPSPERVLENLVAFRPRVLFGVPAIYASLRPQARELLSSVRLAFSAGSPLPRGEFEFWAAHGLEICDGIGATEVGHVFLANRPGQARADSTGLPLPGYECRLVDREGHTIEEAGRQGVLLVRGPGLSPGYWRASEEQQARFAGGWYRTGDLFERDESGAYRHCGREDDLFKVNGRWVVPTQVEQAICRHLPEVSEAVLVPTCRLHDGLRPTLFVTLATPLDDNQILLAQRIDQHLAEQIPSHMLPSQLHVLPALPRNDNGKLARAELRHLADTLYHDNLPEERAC
Summary of the method: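 PAO1-gfp, PAO1-lasB-gfp, PAO1-rhlA-gfp or PAO1-pqsA-gfp reporters were grown overnight in LB, then diluted in ABTGC medium to OD600 0.02, with compound at 1.25–20 μM. Controls were 0.1% DMSO and a blank. OD600 and GFP fluorescence (ex 485/em 535 nm) were read every 15 min for at least 12 h at 37 °C; triplicate.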

[17] = system: Pseudomonas aeruginosa; test: Antibiofilm activity against Pseudomonas aeruginosa PAO1 assessed as inhibition of biofilm formation after 18 hrs by crystal violet staining based assay; format: functional, organism-based; conditions: PAO1, 18 h

In the case of `CCCCCCC(=O)NCc1c(O)c(=O)cc(C)n1C`, the pFe3+ [1] is reported as 22, the inhibition at 2.5 µM [2] is reported as -8.67% and the Activity [3] is reported as “inactive”. For the same compound, the inhibition at 20 µM [4] was 68.7%, the inhibition [5] was “inactive” and the Activity [6] was 1.17 µM. The Activity [7] was 0.88 µM, the inhibition [8] was “Active” and the inhibition at 5 µM [9] was 10.6%. For the same compound, the Activity [10] was “Dose-dependent effect”, the Activity [11] was “Dose-dependent effect” and the inhibition at 1.25 µM [12] was -5.12%. For the same compound, the inhibition at 20 µM [13] was 40%, the Activity [14] was “Dose-dependent effect” and the inhibition [15] was “Active”. The inhibition [16] was “Dose-dependent effect” and the IC50 [17] was 6.57 µM.
